# Measured values reported in ChEMBL document CHEMBL4402610 (J Med Chem, 2020).
# Experiments:
# [1] = system: Human immunodeficiency virus 1; assay: Antiviral activity against HIV1 LAI infected in human MT2 cells; assay type: functional, organism-based; settings: Human immunodeficiency virus 1, M:B_Lai
# Protease = Protease (Human immunodeficiency virus 1, UniProt Q9YQ12); assay: Inhibition of HIV-1 protease
# [2] = system: Human immunodeficiency virus 1; assay: Antiviral activity against darunavir resistant HIV1 harboring protease P30 L10I/I15V/K20R/L24I/V32I/M36I/ M46L/L63P/K70Q/V82A/I84V/L89M mutant infected in human MT4 cells assessed as reduction in p24 Gag production; assay type: functional, organism-based; settings: Human immunodeficiency virus 1, MT4
# Procedure, shortened: (§1)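 MT-4 cells (10^5/mL) were exposed to 100 TCID50s of each HIV-1 and treated with drug. Inhibition of p24 Gag protein production was the endpoint for EC50. PI-resistant variants had been selected in vitro by passaging HIV-1 NL4-3 in MT-4 cells under increasing PI (up to 5 μM). Assays were run in duplicate, and values are means of two independent experiments.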
# [3] = system: Human immunodeficiency virus 1; assay: Antiviral activity against HIV1 NL4-3 infected in human MT4 cells assessed as reduction in p24 Gag protein production; assay type: functional, organism-based; settings: Human immunodeficiency virus 1, NL4-3, MT4
# [4] = Selectivity ratio of IC50 for antiviral activity against lopinavir resistant HIV1 harboring protease L10F/V32I/M46I/I47A/A71V/I84V mutant infected in human MT4 cells to IC50 for antiviral activity against wild-type HIV1 NL4-3; assay type: functional
# [5] = system: Human immunodeficiency virus 1; assay: Antiviral activity against atazanavir resistant HIV1 harboring protease L23I/E34Q/K43I/M46I/I50L/G51A/L63P/A71V/V82A/T91A mutant infected in human MT4 cells assessed as reduction in p24 Gag production; assay type: functional, organism-based; settings: Human immunodeficiency virus 1, MT4; procedure, shortened: as §1
# [6] = Selectivity ratio of IC50 for antiviral activity against darunavir resistant HIV1 P30 harboring protease L10I/I15V/K20R/L24I/V32I/M36I/ M46L/L63P/K70Q/V82A/I84V/L89M mutant infected in human MT4 cells to IC50 for antiviral activity against wild-type HIV1 NL4-3; assay type: functional
# [7] = Selectivity ratio of IC50 for antiviral activity against atazanavir resitant HIV1 harboring protease L23I/E34Q/K43I/M46I/I50L/G51A/L63P/A71V/V82A/T91A mutant infected in human MT4 cells to IC50 for antiviral activity against wild-type HIV1 NL4-3; assay type: functional
# [8] = system: Human immunodeficiency virus 1; assay: Antiviral activity against lopinavir resistant HIV1 harboring protease L10F/V32I/M46I/I47A/A71V/I84V mutant infected in human MT4 cells assessed as inhibition of p24 Gag production; assay type: functional, organism-based; settings: Human immunodeficiency virus 1, MT4; procedure, shortened: as §1
# Sequence of Protease (Q9YQ12 whole entry): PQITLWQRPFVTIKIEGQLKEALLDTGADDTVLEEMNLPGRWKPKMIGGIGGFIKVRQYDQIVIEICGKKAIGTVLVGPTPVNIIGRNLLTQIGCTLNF
SMILES,IC50 [1] [nM],Ki (Protease) [nM],IC50 [2] [nM],IC50 [3] [nM],Ratio IC50 [4],IC50 [5] [nM],Ratio IC50 [6],Ratio IC50 [7],IC50 [8] [nM]
CC(C)CN(C[C@@H](O)[C@H](Cc1ccccc1)NC(=O)OC1C[C@@H]2CO[C@@H]3OC1C[C@H]23)S(=O)(=O)c1ccc2nc(NC3CC3)sc2c1 (stereo partly drawn),3.3,0.002,–,–,–,–,–,–,–
COc1ccc(S(=O)(=O)N(CC(C)C)C[C@@H](O)[C@H](Cc2ccccc2)NC(=O)OC2C[C@@H]3CO[C@@H]4OC2C[C@H]34)cc1 (stereo partly drawn),38,0.008,–,–,–,–,–,–,–
CC(C)CN(C[C@@H](O)[C@H](Cc1ccccc1)NC(=O)OC1C[C@@H]2CO[C@@H]3OC1C[C@H]23)S(=O)(=O)c1ccc2nc(NC(C)C)oc2c1 (stereo partly drawn),1.73,0.006,–,–,–,–,–,–,–
CC(C)CN(C[C@@H](O)[C@H](Cc1cccc(F)c1)NC(=O)O[C@H]1C[C@H]2CO[C@H]3OC1C[C@@H]23)S(=O)(=O)c1ccc2nc(NC3CC3)sc2c1,2.7,0.024,–,–,–,–,–,–,–
CC(C)CN(C[C@@H](O)[C@H](Cc1cc(F)cc(F)c1)NC(=O)O[C@H]1C[C@H]2CO[C@H]3OC1C[C@@H]23)S(=O)(=O)c1ccc2nc(NC3CC3)sc2c1,2.25,0.007,–,–,–,–,–,–,–
CC(C)CN(C[C@@H](O)[C@H](Cc1ccccc1)NC(=O)O[C@H]1C[C@H]2CO[C@H]3OC1C[C@@H]23)S(=O)(=O)c1ccc2nc(NC3CC3)sc2c1,1.86,0.027,–,–,–,–,–,–,–
CC(C)CN(C[C@@H](O)[C@H](Cc1ccccc1)NC(=O)O[C@H]1C[C@H]2CO[C@H]3OC1C[C@@H]23)S(=O)(=O)c1ccc2nc(NC(C)C)oc2c1,0.3,0.047,640,38,>26,350,17,9.1,> 1000
COc1ccc(S(=O)(=O)N(CC(C)C)C[C@@H](O)[C@H](Cc2ccccc2)NC(=O)O[C@H]2C[C@H]3CO[C@H]4OC2C[C@@H]34)cc1,71.7,0.034,–,–,–,–,–,–,–
CC(C)CN(C[C@@H](O)[C@H](Cc1ccc(F)cc1)NC(=O)O[C@H]1C[C@H]2CO[C@H]3OC1C[C@@H]23)S(=O)(=O)c1ccc2nc(NC3CC3)sc2c1,0.4,0.036,–,–,–,–,–,–,–
COC(=O)N[C@H](C(=O)N[C@@H](Cc1ccccc1)[C@@H](O)CN(Cc1ccc(-c2ccccn2)cc1)NC(=O)[C@@H](NC(=O)OC)C(C)(C)C)C(C)(C)C [ATAZANAVIR],–,–,> 1000,4,107,> 1000,–,–,430
CC(C)CN(C[C@@H](O)[C@H](Cc1cc(F)cc(F)c1)NC(=O)OC1C[C@@H]2CO[C@@H]3OC1C[C@H]23)S(=O)(=O)c1ccc2nc(NC3CC3)sc2c1 (stereo partly drawn),0.086,0.054,4.5,0.034,127,0.21,133,6.3,4.3
CC(C)CN(C[C@@H](O)[C@H](Cc1ccc(F)cc1)NC(=O)OC1C[C@@H]2CO[C@@H]3OC1C[C@H]23)S(=O)(=O)c1ccc2nc(NC3CC3)sc2c1 (stereo partly drawn),0.46,0.002,–,–,–,–,–,–,–
CC(C)CN(C[C@@H](O)[C@H](Cc1cccc(F)c1)NC(=O)OC1C[C@@H]2CO[C@@H]3OC1C[C@H]23)S(=O)(=O)c1ccc2nc(NC3CC3)sc2c1 (stereo partly drawn),1.28,0.008,–,–,–,–,–,–,–
